Bioassay records as filed in PubChem BioAssay.
Compounds with a hit are over-represented: about 2.6% of the library has one in this group of screens.
RAD52 inh: RAD52 (human) annealing inhibition. AID 651710. recombinant RAD52 DNA annealing, FRET fluorescence. inhibition, % at 18.7 µM. 0.46% of 360,000 active. P43351;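 active = every replicate showing at least 50% inhibition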
Target sequence (P43351 whole entry, looked up): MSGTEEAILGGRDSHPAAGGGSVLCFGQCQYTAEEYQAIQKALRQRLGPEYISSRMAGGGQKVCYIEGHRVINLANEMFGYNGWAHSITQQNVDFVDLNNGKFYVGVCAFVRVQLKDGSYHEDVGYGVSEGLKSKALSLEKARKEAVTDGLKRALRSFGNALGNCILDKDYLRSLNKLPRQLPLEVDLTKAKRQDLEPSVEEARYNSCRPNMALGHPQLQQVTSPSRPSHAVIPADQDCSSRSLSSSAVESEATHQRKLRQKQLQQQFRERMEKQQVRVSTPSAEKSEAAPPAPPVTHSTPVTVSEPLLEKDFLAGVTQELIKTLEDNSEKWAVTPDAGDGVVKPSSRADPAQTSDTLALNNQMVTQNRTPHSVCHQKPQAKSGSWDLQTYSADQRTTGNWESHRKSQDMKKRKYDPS
rRNA inh HTS: inhibits bacterial ribosomal RNA function over humanized ribosomes | E. coli WT GFP vs humanized-ribosome RFP mutants, fluorescence, 24 h; stronger effect = lower value; DMSO median 0, no signal -100 | 1.6% of 350,000 active | GFP signal change (wild-type ribosome), % (test concentration not listed);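 active = significant combined selectivity score with lowered wild-type GFP, culture density cut under 30%, mutant RFP and density less affected; inactive = any of these conditions unmet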
INS-1E GSIS act: GLuc luminescence reporter in INS-1E cells, primary screen for activators of glucose-dependent secretion of insulin | activation, % at 16.6 µM | 0.61% of 370,000 active | INS-1E GLuc reporter insulin secretion, 2-3 h;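 active = lowest replicate activation of at least 40%, so every replicate reaches that level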;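 also: 0% = median of neutral control wells and 100% = median of IBMX positive control wells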
RAD54 inh: inhibitors of human RAD54 branch migration. AID 602329. RAD54 Holliday junction branch migration, FAM/BHQ fluorescence. 0.14% of 360,000 active. Q92698. inhibition, % at 10.4 µM;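 active = mean normalized replicate activity at least 40 and at least half of replicates scoring 40 or more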;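 also: 0% = median of neutral control wells and 100% = median of positive control wells; inhibitors cause a drop in the FAM fluorescence signal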
E-selectin induc: induces E-selectin expression in human endothelial cells; P16581; activation, % at 7.58 µM; 0.37% of 260,000 active; HUVEC E-selectin immunofluorescence imaging; normalized: neutral wells 0, TNF-alpha wells 100;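 active = mean E-selectin-positive cell signal at least 10% of the positive control, reached in at least 60% of replicates, without over 20% cell loss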
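material = human umbilical vein endothelial cells (HUVEC), E-selectin induction | quantity = 3,000 cells/well | medium = EGM-2 growth medium on 0.1% gelatin-coated wells | technique = immunofluorescence imaging | read-out basis = % PE-positive cells | control set = TNF-alpha positive control, DMSO neutral control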
AF4-AF9 inh: inhibitors of human MLL-AF4/AF9 interaction. 0.47% of 350,000 active. inhibition, % at 10 µM. AlphaScreen, biotin-AF4 peptide binding to FLAG-AF9;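 active = every replicate reaching a set inhibition limit, whatever the replicate mean, cut at about 25% in these data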;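 also: 0% = plate neutral control median and 100% = total signal loss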
Numbers without * were called inactive; x = no result shown.

SMILES	RAD52 inh	rRNA inh HTS	INS-1E GSIS act	RAD54 inh	E-selectin induc	AF4-AF9 inh
COc1cccc(CC2(CO)CCCN(Cc3ccccc3Cl)C2)c1 (stereo unspecified)	-38.9	-15.4	x	2.1	x	-0.1
COc1ccccc1/C=C/C(=O)Nc1ccc(S(=O)(=O)Nc2cc(C)on2)cc1	-16.0	-35.0*	33.4	-9.8	0.0	-0.8
C[C@@H]1CN([C@@H](C)CO)C(=O)Cc2cc(NC(=O)Nc3ccc4c(c3)OCO4)ccc2O[C@H]1CN(C)C	9.6	-1.8	-5.6	2.9	384.1*	5.4
COc1ccc(OCc2nnc3n2N=C(c2ccc(C)cc2)CS3)cc1	3.6	-4.4	4.7	-7.1	x	-1.1
CO[C@H]1CN(C)C(=O)c2ccc(NC(=O)C3CCC3)cc2OC[C@@H](C)N(Cc2nccs2)C[C@@H]1C	0.0	-3.2	-9.4	3.7	-0.1	-0.4
COc1ccc(CCNC(=O)c2cc3c(=O)n4ccccc4nc3n(C3CCCCC3)c2=N)cc1OC	29.1	-19.5*	31.2	38.5	x	9.0
CCCC(=O)NC(c1ccccc1)c1c(O)ccc2ccccc12 (stereo unspecified)	-3.8	-28.5	x	4.3	-0.1	-5.5
C[C@H]1CN([C@@H](C)CO)C(=O)c2cccc(NC(=O)Nc3cccc4ccccc34)c2O[C@H]1CN(C)S(=O)(=O)c1cn(C)cn1	16.0	-2.5	-5.3	-3.5	0.1	-7.8
Cc1ccc(-n2nc(C)c3c(C)c(CCC(=O)Nc4ccc(CN5CCCC5)cc4)c(C)nc32)cc1	-11.9	-54.5	-13.1	x	x	27.0*
C[C@@H]1CCCCO[C@@H](CN(C)S(=O)(=O)c2ccc(Cl)cc2)[C@@H](C)CN([C@@H](C)CO)C(=O)c2cc(NC(=O)NC3CCCCC3)ccc2O1	8.3	2.6	-9.9	-6.4	0.4	1.1
CCN(C(=O)CSc1cc(-c2ccccc2)c2ccc(OC)cc2n1)C1CCS(=O)(=O)C1 (stereo unspecified)	-48.4	x	x	x	0.4	6.4
C/C(Cl)=C/CSc1nc2c(c(=O)[nH]c(=O)n2C)n1C(C)C	x	x	74.4*	-6.1	x	x
CN1C(=O)C(CC(=O)NCCc2ccccc2)N(NC(=O)c2ccc(Cl)cc2)C1=S (stereo unspecified)	-1.5	4.0	-18.8	4.4	x	-2.9
Cc1ccc(C)c(-c2ccc(=O)n(Cc3c(F)cccc3Cl)n2)c1	-8.2	-41.9	-14.5	5.0	x	-0.2
CC(C)NC(=O)N(C)C[C@@H]1OCCCC[C@H](C)Oc2ccc(NS(=O)(=O)c3ccc(Cl)cc3)cc2C(=O)N([C@@H](C)CO)C[C@H]1C	11.8	-1.5	-12.7	-4.8	0.1	-2.2
C[C@H]1CN([C@@H](C)CO)C(=O)c2cc(NS(=O)(=O)c3cccs3)ccc2O[C@H]1CN(C)S(C)(=O)=O	0.6	-2.5	1.1	1.4	448.9*	-1.7
COc1ccc2c3c(n(C)c2c1)[C@@H](CO)NCC31CCN(Cc2cc(-c3ccccc3)on2)CC1	58.8*	-55.3	4.0	x	1.6	36.7*
C[C@@H]1CN([C@H](C)CO)C(=O)c2cc(NC(=O)Cn3cnnn3)ccc2O[C@H]1CN(C)Cc1ccc(Oc2ccccc2)cc1	4.2	-0.4	13.2	16.4	7.4	0.8
C[C@H](CO)N1C[C@H](C)[C@@H](CN(C)Cc2ccccc2)Oc2ccc(N(C)C)cc2CC1=O	4.6	1.3	-8.3	1.9	0.1	16.7
CC(C)(C)CC(C)(C)N=C1Nc2ccccc2NC12C[C@H]1CCC(=O)N3CC[C@@H](C2)[C@@H]13 (stereo partly specified)	-3.9	4.7	x	-2.8	-0.1	28.2*
Cc1ccc(-c2nnc3n2CCCCC3)cc1	x	x	x	-7.1	x	x
C[C@@H]1CN([C@@H](C)CO)C(=O)Cc2cc(NC(=O)CCCN(C)C)ccc2O[C@H]1CN(C)S(=O)(=O)c1ccccc1	-2.5	1.7	16.0	-1.7	-3.3	-0.7
O=C(NCc1ccccc1)C(c1ccncc1)n1c(=O)c(-c2ccccc2)nc2ccccc21 (stereo unspecified)	0.2	x	44.9*	x	0.0	x
COc1cccc(/C=N/NC(=O)c2cc(-c3cccn3C)n[nH]2)c1O	-22.3	-36.5*	-7.2	x	2.9	10.9
O=C1C(Cl)=C(N2CCOCC2)C(=O)N1c1cccc(Cl)c1	x	x	44.7*	-2.6	x	x
SMILES	RAD52 inh	rRNA inh HTS	INS-1E GSIS act	RAD54 inh	E-selectin induc	AF4-AF9 inh
Cc1ccc(CNC(=O)c2cc3c(=O)n(C)c4ccccc4c3n2C)cc1	-14.9	7.0	2.9	8.2	-0.1	-1.8
CC1CCC(C(C)C)C(OCC(O)CNC(C)(C)C)C1 (stereo unspecified)	3.4	-14.5	23.7	x	x	0.5
C[C@@H]1CN([C@H](C)CO)S(=O)(=O)c2ccc(-c3ccccc3)cc2O[C@@H]1CN(C)S(C)(=O)=O	4.3	-1.1	8.4	-5.0	-0.2	-0.7
CCNc1nc(NOC)nc(OCC#N)n1	-9.7	3.7	46.7*	x	-6.2	-2.8
COc1ccc(-c2ccc(SCC(=O)N3CCOCC3)nn2)cc1OC	x	x	83.6*	1.7	x	x
C[C@@H]1CN([C@@H](C)CO)C(=O)Cc2cc(N(C)C)ccc2O[C@@H]1CN(C)Cc1ccc(-c2ccccc2)cc1	7.1	-8.7	-12.5	-7.5	0.0	42.2*
CCOC(=O)C1=C(C)NC(=O)NC1c1ccc(OC(=O)c2ccco2)cc1 (stereo unspecified)	x	x	x	7.1	x	x
O=C(CSc1nc2ncccc2[nH]1)NC1CCCC1	-13.8	11.5	8.8	-14.7	-0.1	39.7*
O=C(Nc1ccccc1N1CCCC1)c1ccc([N+](=O)[O-])o1	-12.6	-9.7	9.0	-7.4	x	17.4
O=C(NCCc1ccccc1)[C@@H]1[C@@H](CO)[C@@H]2Cn3c(ccc(-c4ccccc4)c3=O)[C@H]1N2	-8.8	0.6	6.2	-8.2	0.0	-0.9
COc1cccc(S(=O)(=O)N[C@@H]2CC[C@H](CCn3cc(-c4ccccc4OC)nn3)O[C@@H]2CO)c1	-12.3	-3.8	16.7	2.6	-0.3	1.1
COC(=O)c1cnn(-c2nc(-c3ccccc3)cs2)c1N	-13.2	11.8	45.0*	0.2	0.1	-1.9
COc1cccc2sc3cc(NCc4ccc5c(c4)OCO5)ccc3c(=O)c12	-296.4	-22.6	-0.2	11.9	x	0.5
CCN(Cc1ccccc1)S(=O)(=O)c1ccc(C(=O)Nc2nnc(C)o2)cc1	-6.5	-0.2	53.8*	14.5	-0.3	0.1
CC(C)C[C@@H]1COc2cccc(N3CCCC3)c2S(=O)(=O)N1	-2.9	-28.0*	-10.0	x	0.0	3.5
O=C(Nc1nc2ccccc2n1Cc1ccc(Cl)cc1)c1ccco1	x	x	47.5*	x	x	x
O=C(Nc1ccc(S(=O)(=O)Nc2nccs2)cc1)c1cnc(Cl)c(Cl)c1	-38.5	-29.3*	28.2	x	0.2	-3.5
CCCNC(=O)C[C@@H]1CC[C@@H]2[C@H](COc3ccc(NS(=O)(=O)CC)cc3C(=O)N2C)O1	13.5	-1.4	-2.7	3.1	0.2	-2.1
N#C/C(=N\Nc1ccc(F)cc1)C(=O)C1CC1	-50.5	-34.5*	-50.0	-4.5	0.0	x
NC(=O)C1CCN(c2nc(-c3ccccc3-c3ccccc3)cs2)CC1	-6.2	4.2	-27.8	12.1	138.9*	-1.2
